Measurements as given in ChEMBL document CHEMBL5724801, “EUbOPEN Chemogenomics Library - Multiplex” (2024).
Where “and” joins values, the source holds several entries; their conditions need not be identical. Identical values can stand only once.

Legend:
Type in all cases: toxicity, cell-based
Fibroblast = test: Multiplex assay against human fibroblast
Procedure, shortened: (§1)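 Imaging took place on a CQ1 microscope at 37°C and 5% CO2 once compound had been added to live cells stained at seeding with Hoechst33342, BioTracker Green Microtubule Cytoskeleton Dye, MitoTracker Red and Annexin V Alexa Fluor 680. CellPathfinder machine-learning gating classed cells as Hoechst high-intensity objects or normal cells, classed normal cells as having healthy, pyknosed or fragmented nuclei, and classed pyknosed cells as mitotic or apoptotic. Tubulin, mitochondrial-mass and membrane-permeability phenotypes are per cents of the healthy-nucleus cells.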

HEK-293T = test: Multiplex assay against HEK293T; conditions: human; procedure, shortened: as §1
U2OS = test: Multiplex assay against U2OS; conditions: human; procedure, shortened: as §1
[1] = 12 h, 1 µM, compound concentration 1 uM
[2] = 12 h, 10 µM, compound concentration 10 uM
[3] = 24 h, 1 µM, compound concentration 1 uM
[4] = 24 h, 10 µM, compound concentration 10 uM
[5] = 48 h, 1 µM, compound concentration 1 uM
[6] = 48 h, 10 µM, compound concentration 10 uM

## FC(F)(F)c1ccccc1-c1cc(C(F)(F)F)c2[nH]c(C3=NOC4(CCCCC4)C3)nc2c1
Fibroblast; [1]
  Population Apoptotic (%): 11.43% and 13.33%
  Population Fragmented Nuclei (%): 11.76% and 2.87%
  Population Healthy Nuclei (%): 56.56% and 79.89%
  Population Hoechst High Intensity Objects (%): 0%
  Population Membrane Permeable-Phenotype (%): 8% and 4.32%
  Population Mitochondria Different-Phenotype (%): 4.8% and 10.07%
  Population Mitotic Cells (%): 88.57% and 86.67%
  Population Normal (%): 100%
  Population Pyknosed Nuclei (%): 31.67% and 17.24%
  Population Tubulin-Different-Phenotype (%): 12.8% and 20.14%
  Total Cell Count: 221 and 174
Fibroblast; [2]
  Population Apoptotic (%): 7.62% and 14.29%
  Population Fragmented Nuclei (%): 10% and 8.05%
  Population Healthy Nuclei (%): 42.27% and 63.79%
  Population Hoechst High Intensity Objects (%): 0%
  Population Membrane Permeable-Phenotype (%): 12.9% and 5.41%
  Population Mitochondria Different-Phenotype (%): 19.35% and 15.32%
  Population Mitotic Cells (%): 92.38% and 85.71%
  Population Normal (%): 100%
  Population Pyknosed Nuclei (%): 47.73% and 28.16%
  Population Tubulin-Different-Phenotype (%): 30.11% and 51.35%
  Total Cell Count: 220 and 174
Fibroblast; [3]
  Population Apoptotic (%): 10.91% and 15.62%
  Population Fragmented Nuclei (%): 8.06% and 4.79%
  Population Healthy Nuclei (%): 69.76% and 78.19%
  Population Hoechst High Intensity Objects (%): 0%
  Population Membrane Permeable-Phenotype (%): 3.47% and 3.4%
  Population Mitochondria Different-Phenotype (%): 7.51% and 4.08%
  Population Mitotic Cells (%): 89.09% and 84.38%
  Population Normal (%): 100%
  Population Pyknosed Nuclei (%): 22.18% and 17.02%
  Population Tubulin-Different-Phenotype (%): 17.92% and 18.37%
  Total Cell Count: 248 and 188
Fibroblast; [4]
  Population Apoptotic (%): 13% and 17.86%
  Population Fragmented Nuclei (%): 7.66% and 9.09%
  Population Healthy Nuclei (%): 44.5% and 60.96%
  Population Hoechst High Intensity Objects (%): 0%
  Population Membrane Permeable-Phenotype (%): 7.53% and 4.39%
  Population Mitochondria Different-Phenotype (%): 25.81% and 29.82%
  Population Mitotic Cells (%): 87% and 82.14%
  Population Normal (%): 100%
  Population Pyknosed Nuclei (%): 47.85% and 29.95%
  Population Tubulin-Different-Phenotype (%): 69.89% and 65.79%
  Total Cell Count: 209 and 187
Fibroblast; [5]
  Population Apoptotic (%): 20.83% and 16.67%
  Population Fragmented Nuclei (%): 8.37% and 6.59%
  Population Healthy Nuclei (%): 82.51% and 86.81%
  Population Hoechst High Intensity Objects (%): 0%
  Population Membrane Permeable-Phenotype (%): 1.38% and 1.27%
  Population Mitochondria Different-Phenotype (%): 10.14% and 2.53%
  Population Mitotic Cells (%): 79.17% and 83.33%
  Population Normal (%): 100%
  Population Pyknosed Nuclei (%): 9.13% and 6.59%
  Population Tubulin-Different-Phenotype (%): 7.83% and 18.99%
  Total Cell Count: 263 and 182
Fibroblast; [6]
  Population Fragmented Nuclei (%): 9.33% and 11.92%
  Population Healthy Nuclei (%): 78.22% and 73.06%
  Population Hoechst High Intensity Objects (%): 0%
  Population Membrane Permeable-Phenotype (%): 0.57% and 4.26%
  Population Mitochondria Different-Phenotype (%): 13.64% and 7.8%
  Population Mitotic Cells (%): 96.43% and 55.17%
  Population Normal (%): 100%
  Population Pyknosed Nuclei (%): 12.44% and 15.03%
  Population Tubulin-Different-Phenotype (%): 38.64% and 60.99%
  Total Cell Count: 225 and 193
HEK-293T; [1]
  Population Apoptotic (%): 5.48% and 14.05%
  Population Fragmented Nuclei (%): 1.23% and 6.04%
  Population Hoechst High Intensity Objects (%): 0%
  Population Membrane Permeable-Phenotype (%): 0%
  Population Mitochondria Different-Phenotype (%): 43.68% and 36.84%
  Population Mitotic Cells (%): 94.52% and 85.95%
  Population Normal (%): 100%
  Population Pyknosed Nuclei (%): 45.06% and 81.21%
  Total Cell Count: 324 and 149
HEK-293T; [2]
  Population Apoptotic (%): 11.51% and 25.77%
  Population Fragmented Nuclei (%): 0.39% and 4.42%
  Population Hoechst High Intensity Objects (%): 0.78% and 0%
  Population Membrane Permeable-Phenotype (%): 0%
  Population Mitochondria Different-Phenotype (%): 32.17% and 18.18%
  Population Mitotic Cells (%): 88.49% and 74.23%
  Population Normal (%): 99.22% and 100%
  Population Pyknosed Nuclei (%): 54.51% and 85.84%
  Population Tubulin-Different-Phenotype (%): 40.87% and 45.45%
  Total Cell Count: 257 and 113
HEK-293T; [3]
  Population Apoptotic (%): 10.89% and 15.53%
  Population Fragmented Nuclei (%): 1.48% and 2.1%
  Population Hoechst High Intensity Objects (%): 0%
  Population Membrane Permeable-Phenotype (%): 0.93% and 5.41%
  Population Mitochondria Different-Phenotype (%): 18.75% and 24.32%
  Population Mitotic Cells (%): 89.11% and 84.47%
  Population Normal (%): 100%
  Population Tubulin-Different-Phenotype (%): 18.29% and 21.62%
HEK-293T; [4]
  Population Apoptotic (%): 37.98% and 40%
  Population Fragmented Nuclei (%): 1.06% and 5.51%
  Population Hoechst High Intensity Objects (%): 0.7% and 0%
  Population Membrane Permeable-Phenotype (%): 0.66% and 0%
  Population Mitochondria Different-Phenotype (%): 57.89% and 50%
  Population Mitotic Cells (%): 62.02% and 60%
  Population Normal (%): 99.3% and 100%
  Population Pyknosed Nuclei (%): 45.42% and 86.61%
  Population Tubulin-Different-Phenotype (%): 72.37% and 30%
  Total Cell Count: 286 and 127
HEK-293T; [5]
  Population Fragmented Nuclei (%): 2% and 1.31%
  Population Healthy Nuclei (%): 85.85% and 52.94%
  Population Hoechst High Intensity Objects (%): 0%
  Population Membrane Permeable-Phenotype (%): 4.66% and 2.47%
  Population Mitochondria Different-Phenotype (%): 18.43% and 25.93%
  Population Mitotic Cells (%): 94.52% and 78.57%
  Population Normal (%): 100%
HEK-293T; [6]
  Population Apoptotic (%): 29.75% and 35.21%
  Population Fragmented Nuclei (%): 1.37% and 5.17%
  Population Healthy Nuclei (%): 74.95% and 33.62%
  Population Hoechst High Intensity Objects (%): 0%
  Population Membrane Permeable-Phenotype (%): 3.92% and 2.56%
  Population Mitochondria Different-Phenotype (%): 79.11% and 61.54%
  Population Mitotic Cells (%): 70.25% and 64.79%
  Population Normal (%): 100%
  Population Pyknosed Nuclei (%): 23.68% and 61.21%
U2OS; [1]
  Population Apoptotic (%): 48.57% and 27.27%
  Population Fragmented Nuclei (%): 2.24% and 1.95%
  Population Healthy Nuclei (%): 87.96% and 83.77%
  Population Hoechst High Intensity Objects (%): 0%
  Population Membrane Permeable-Phenotype (%): 1.91% and 5.43%
  Population Mitochondria Different-Phenotype (%): 0.32% and 6.98%
  Population Mitotic Cells (%): 51.43% and 72.73%
  Population Normal (%): 100%
  Population Pyknosed Nuclei (%): 9.8% and 14.29%
  Population Tubulin-Different-Phenotype (%): 0.96% and 0%
  Total Cell Count: 357 and 154
U2OS; [2]
  Population Apoptotic (%): 51.92% and 25%
  Population Fragmented Nuclei (%): 1.81% and 6.56%
  Population Healthy Nuclei (%): 82.53% and 69.4%
  Population Hoechst High Intensity Objects (%): 0%
  Population Membrane Permeable-Phenotype (%): 18.61% and 23.62%
  Population Mitotic Cells (%): 48.08% and 75%
  Population Normal (%): 100%
  Population Pyknosed Nuclei (%): 15.66% and 24.04%
  Population Tubulin-Different-Phenotype (%): 21.17% and 11.81%
  Total Cell Count: 332 and 183
U2OS; [3]
  Population Apoptotic (%): 53.33% and 54.17%
  Population Fragmented Nuclei (%): 0.65% and 0%
  Population Healthy Nuclei (%): 89.61% and 86.59%
  Population Hoechst High Intensity Objects (%): 0%
  Population Membrane Permeable-Phenotype (%): 1.69% and 5.16%
  Population Mitochondria Different-Phenotype (%): 0.24% and 8.39%
  Population Mitotic Cells (%): 46.67% and 45.83%
  Population Normal (%): 100%
  Population Pyknosed Nuclei (%): 9.74% and 13.41%
  Population Tubulin-Different-Phenotype (%): 1.93% and 0.65%
  Total Cell Count: 462 and 179
U2OS; [4]
  Population Apoptotic (%): 41.86% and 43.75%
  Population Fragmented Nuclei (%): 2.02% and 5.56%
  Population Healthy Nuclei (%): 76.26% and 70.2%
  Population Hoechst High Intensity Objects (%): 0%
  Population Mitotic Cells (%): 58.14% and 56.25%
  Population Normal (%): 100%
  Population Pyknosed Nuclei (%): 21.72% and 24.24%
  Population Tubulin-Different-Phenotype (%): 24.17% and 12.95%
  Total Cell Count: 396 and 198
U2OS; [5]
  Population Apoptotic (%): 45.78% and 50%
  Population Fragmented Nuclei (%): 2.67% and 2.11%
  Population Healthy Nuclei (%): 87.27% and 85.96%
  Population Hoechst High Intensity Objects (%): 0.12% and 0%
  Population Membrane Permeable-Phenotype (%): 0.69% and 1.63%
  Population Mitochondria Different-Phenotype (%): 0.28% and 8.16%
  Population Mitotic Cells (%): 54.22% and 50%
  Population Normal (%): 99.88% and 100%
  Population Pyknosed Nuclei (%): 10.06% and 11.93%
  Population Tubulin-Different-Phenotype (%): 1.53% and 0.82%
  Total Cell Count: 826 and 285
U2OS; [6]
  Population Apoptotic (%): 40.68% and 58.46%
  Population Fragmented Nuclei (%): 3.58% and 4.76%
  Population Healthy Nuclei (%): 78.04% and 69.44%
  Population Hoechst High Intensity Objects (%): 0%
  Population Mitotic Cells (%): 59.32% and 41.54%
  Population Normal (%): 100%
  Population Pyknosed Nuclei (%): 18.38% and 25.79%
  Population Tubulin-Different-Phenotype (%): 19.56% and 20.57%
  Total Cell Count: 642 and 252
